Reference: PubChem BioAssay
Inconclusive results are not listed. Active and inactive are the calls of the source.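 How the source made its calls, unless noted: active means cell viability at or below a set limit in both duplicate runs, the limit being the all-compound median minus 4 SD (cut at about 23% in these data, passing the limit was not always enough); inconclusive means no clear call, values can overlap the other calls; inactive means the rest.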

Tests used:
[1] = OD615 S. cerevisiae growth inhibition, permissive medium, pilot counter-assay, permissive growth control for S. cerevisiae lifespan shortening project (AID 705;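 active means growth inhibition above 25% in both replicates, a cutoff set 3 SD above the mean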); conditions: OD615, 24 h, at 10 µM, active compounds read high
How it was run: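 System: engineered DeaD yeast; Medium: permissive raffinose/galactose medium; Compound dosing: 10 µM single dose, 0.25% DMSO; Incubation: 4 h cell pre-growth, 24 h exposure at 30 °C; Technique: OD at 615 nm; Evaluation: growth inhibition from lowered OD615 after 24 h.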

[2] = Restrictive medium S. cerevisiae growth inhibition, OD615, pilot screen of yeast lifespan reduction project, restrictive growth control (AID 706;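 active means growth inhibition above a set limit, 3 SD over mean compound inhibition, in both replicates, cut at about 43% in these data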;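 further: modified DeaD lifespan yeast strain shifted to restrictive glucose medium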); conditions: OD615, 48 h, at 10 µM, active compounds read high
How it was run: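 Material: modified S. cerevisiae; buffer or medium: CSMM-D glucose medium; doses: one concentration, 10 µM final, 0.25% DMSO; incubation: 48 h compound exposure at 30 °C; detection: optical density at 615 nm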

[3] = viability gain of MRP-1-high H69AR cells under doxorubicin, pilot screen, MRP-1 activator project, CellTiter-Glo, duplicate (AID 807;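 active means viability increase at or above a cutoff of the median across tested compounds plus 3 SD, cut at about 8.5% in these data, passing the limit was not always enough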;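 further: compound pretreatment 18-22 h then 72 h combined with doxorubicin; 0% = doxorubicin alone and 100% = vehicle without doxorubicin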); conditions: H69AR viability with doxorubicin, CellTiter-Glo luminescence; at 10 µM; active compounds read high
[4] = growth suppression of beta-catenin knockout HCT116, pilot screen, human colon tumor cells (AID 823); conditions: CellTiter-Glo, 60 h, at 10 µM, active compounds read low;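 further: 0% = wells killed by 20 µM Hyamine and 100% = untreated DMSO cell wells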
[5] = growth suppression of PTEN-deleted HCT116, pilot screen, cell-based, HCT116 clonal line, CellTiter-Glo (AID 824;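 active means viability at or below 27.92% in each of two runs, the all-compound median minus 4 SD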;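 further: 0% = 20 µM Hyamine control and 100% = vehicle cell control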); conditions: 60 h, at 10 µM, active compounds read low
[6] = inhibitors of the yeast RAM network, pilot screen, dse1pr::URA3 reporter, 5-FOA selection (AID 869;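 active means inhibition over a set limit, the all-compound mean plus 3 SD, in both replicate runs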;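 further: 0% = DMSO wells with no growth and 100% = 10 µM 1-NA-PP1 with full growth; RAM network block rescues cells from 5-FOA so hits raise OD615 growth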); conditions: S. cerevisiae dse1pr::URA3 5-FOA growth, OD615, 2 d; at 10 µM; active compounds read high; strain carries analog-sensitive mutant Cbk1 kinase
[7] = RAM signaling pathway blockade in yeast – S. cerevisiae, Pdr1DBD-CYC8 efflux-inhibited sensitized strain, primary screen (AID 1298;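 active means RAM network inhibition above 8.4% in each of two replicates, 3 SD over the compound average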;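 further: 0% = DMSO untreated cells without growth and 100% = 10 µM 1-NA-PP1 full growth; higher means more yeast growth rescued from 5-FOA killing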); conditions: S. cerevisiae cbk1-as DSE1-URA3 strain, 5-FOA growth OD615, 2 d; at 50 µM; active compounds read high

Cc1nnc(SCC(=O)Nc2ccc3c(c2)OCO3)o1
inactive: growth inhibition [1] -0.465% | growth inhibition [2] -12% | viability increase [3] -5.27% | viability [4] 102% | viability [5] 95.1% | inhibition [6] 1.41% | RAM network inhibition [7] 4.08%

CCOc1cc(C(=O)Nc2nnc(C)s2)cc(OCC)c1OCC
inactive: growth inhibition [1] -0.31% | growth inhibition [2] 0.555% | viability increase [3] -4.22% | viability [4] 108% | viability [5] 97.7% | inhibition [6] 0.43% | RAM network inhibition [7] 0.63%

NC(=O)NC1CCCc2c1[nH]c1ccc(Cl)cc21 (configuration not stated)
inactive: growth inhibition [1] 1.64% | growth inhibition [2] 3.78% | viability increase [3] 0.04% | viability [4] 89.9% | viability [5] 87.3% | inhibition [6] 1.15% | RAM network inhibition [7] 0.26%

COc1ccc(C(=O)O)cc1Nc1cc(C)nc2ncnn12
inactive: growth inhibition [1] 1.95% | growth inhibition [2] -2.37% | viability increase [3] -1.14% | viability [4] 103% | viability [5] 93% | inhibition [6] 0.015% | RAM network inhibition [7] 0.94%

COc1ccccc1CC1(C)NC(=O)N(CC(=O)N2CC(C)OC(C)C2)C1=O (configuration not stated)
inactive: growth inhibition [1] -25.5% | growth inhibition [2] -15% | viability increase [3] -0.71% | viability [4] 95.5% | viability [5] 97.9% | inhibition [6] 1.68% | RAM network inhibition [7] 1.34%

COc1ccc(N2CCN(Cc3nc4c(c(=O)n(C)c(=O)n4C)n3Cc3cccc(C)c3)CC2)cc1
inactive: growth inhibition [1] -11.5% | growth inhibition [2] -24.2% | viability increase [3] -3.88% | viability [4] 80.1% | viability [5] 75.2% | inhibition [6] -0.7% | RAM network inhibition [7] 8.85%

Cc1cc(=O)oc2c(N)c(O)ccc12
inactive: growth inhibition [1] -4.57% | growth inhibition [2] -11.6% | viability increase [3] -4.95% | viability [4] 101% | viability [5] 98.5% | inhibition [6] 0.53% | RAM network inhibition [7] 1.88%

COc1ccc(Cl)cc1NC(=O)c1cnc2sccn2c1=O
inactive: growth inhibition [1] -6.94% | growth inhibition [2] 9.97% | viability increase [3] -5.14% | viability [4] 82.9% | viability [5] 82.6% | inhibition [6] 4.45% | RAM network inhibition [7] 6.59%

CC(=O)NCCOc1c(C)cc(S(N)(=O)=O)cc1C
inactive: growth inhibition [1] 0.295% | growth inhibition [2] -6.93% | viability increase [3] -1.25% | viability [4] 92.4% | viability [5] 90.1% | inhibition [6] 0.43% | RAM network inhibition [7] 1.68%

CCc1cccc(OCC(=O)Nc2ccc(S(=O)(=O)Nc3onc(C)c3C)cc2)c1
inactive: growth inhibition [1] -13.4% | growth inhibition [2] 8.17% | viability increase [3] -1.89% | viability [4] 98.7% | viability [5] 97% | inhibition [6] -0.085% | RAM network inhibition [7] 1.89%

Cn1c(SCc2c(F)cccc2Cl)nnc1-c1cnccn1
inactive: growth inhibition [1] 3.5% | growth inhibition [2] 9.8% | viability increase [3] -0.67% | viability [4] 96.5% | viability [5] 93.8% | inhibition [6] 1.94% | RAM network inhibition [7] 5.07%

CC1CC(NC(=O)CCn2c(=O)oc3ccccc32)CC(C)(C)C1 (configuration not stated)
inactive: growth inhibition [1] 1.98% | growth inhibition [2] -2.1% | viability increase [3] -1.55% | viability [4] 97.1% | viability [5] 102% | inhibition [6] 1.02% | RAM network inhibition [7] 4.18%

Cc1ccc(C(=O)N2CCN(C(=O)CN3CCOCC3)C2)cc1
inactive: growth inhibition [1] -4.56% | growth inhibition [2] -13.1% | viability increase [3] -1.25% | viability [4] 95% | viability [5] 97.3% | inhibition [6] -0.175% | RAM network inhibition [7] 0.11%

CCCCCn1c(=O)[nH]c2cc(C(=O)NCCCN3CCC(C)CC3)ccc2c1=O
inactive: growth inhibition [1] -6.26% | growth inhibition [2] 3.06% | viability increase [3] -6.38% | viability [4] 56.6% | viability [5] 61.9% | inhibition [6] 0.015% | RAM network inhibition [7] 3.34%

COc1ccccc1C(=O)Nc1nnc(-c2ccc(F)cc2)o1
inactive: growth inhibition [1] -8.41% | growth inhibition [2] -13.1% | viability increase [3] 0.01% | viability [4] 101% | viability [5] 101% | inhibition [6] 0.59% | RAM network inhibition [7] 2.59%

O=C(NCc1ccco1)C1CCN(S(=O)(=O)c2cccc3cccnc23)CC1
inactive: growth inhibition [1] 5.31% | growth inhibition [2] 5.93% | viability increase [3] -2.72% | viability [4] 99.4% | viability [5] 93.8% | inhibition [6] 2.12% | RAM network inhibition [7] 2.63%

CCCc1cc(C(=O)Nc2sc3c(c2C(=O)OCC)CCCC3)no1
inactive: growth inhibition [1] -19% | growth inhibition [2] -10.2% | viability increase [3] 1.82% | viability [4] 104% | viability [5] 99.5% | inhibition [6] 3.09% | RAM network inhibition [7] 3.28%

COC(=O)c1ccc2c(c1)NC(=O)C1CCCN21 (configuration not stated)
inactive: growth inhibition [1] 7.72% | growth inhibition [2] 12.4% | viability increase [3] -0.72% | viability [4] 91.2% | viability [5] 89.8% | inhibition [6] 0.305% | RAM network inhibition [7] -1.29%

O=C(CSc1nnc(-c2ccccc2Cl)o1)N1CCCCC1
inactive: growth inhibition [1] -8.71% | growth inhibition [2] 7.85% | viability increase [3] 1.04% | viability [4] 95.1% | viability [5] 97.6% | inhibition [6] 0.32% | RAM network inhibition [7] 0.36%

Cn1cnnc1SCc1ccc(C#N)cc1Cl
inactive: growth inhibition [1] -9.5% | growth inhibition [2] -15.1% | viability increase [3] 0.63% | viability [4] 99.7% | viability [5] 97.8% | inhibition [6] 0.175% | RAM network inhibition [7] 4.52%

Fc1cc(Br)ccc1Nc1nc2ccccc2n2nnnc12
inactive: growth inhibition [1] -15.9% | growth inhibition [2] -15% | viability increase [3] -4.01% | viability [4] 91.5% | viability [5] 87.2% | inhibition [6] 1.94% | RAM network inhibition [7] 5.36%

O=C1c2ccccc2C(=O)N1CCCc1nc(-c2ccc(Cl)cc2)no1
inactive: growth inhibition [1] -1.86% | growth inhibition [2] -5.26% | viability increase [3] -1.79% | viability [4] 102% | viability [5] 100% | inhibition [6] 4.25% | RAM network inhibition [7] 2.37%

Cn1c(C(=O)N2CCN(c3ccccn3)CC2)cc2c(=O)n(C)c3ccccc3c21
inactive: growth inhibition [1] 2.93% | growth inhibition [2] 16.5% | viability increase [3] -2.39% | viability [4] 102% | viability [5] 97.4% | inhibition [6] 0.875% | RAM network inhibition [7] -0.81%

Cc1ccc(-c2nn3c(C)nnc3s2)cc1NC(=O)c1ccc(OC(C)C)cc1
active: growth inhibition [2] 56%
inactive: growth inhibition [1] 12.3% | viability increase [3] -4.84% | viability [4] 79.4% | viability [5] 68.4% | inhibition [6] 0.855% | RAM network inhibition [7] 7.25%

CCN(CC)Cc1c[nH]c2c(C(=O)OC)cccc12
inactive: growth inhibition [1] -11.4% | growth inhibition [2] -23.5% | viability increase [3] -4.51% | viability [4] 101% | viability [5] 94.9% | inhibition [6] 2% | RAM network inhibition [7] -1.31%

COc1cccc(NC(=O)c2nnn(CCc3ccccc3)c2N)c1
inactive: growth inhibition [1] -1.48% | growth inhibition [2] 0.3% | viability increase [3] -6.11% | viability [4] 65.9% | viability [5] 50.7% | inhibition [6] 2.52% | RAM network inhibition [7] 0.72%

Cc1ccc(-n2c(SCC(=O)Nc3cc(C)on3)nc3c(c2=O)SC(C)C3)cc1 (configuration not stated)
inactive: growth inhibition [1] -1.77% | growth inhibition [2] -14.4% | viability increase [3] -2.56% | viability [4] 87.5% | viability [5] 88.4% | inhibition [6] 0.5% | RAM network inhibition [7] 2.13%

Cc1ccc(-n2nnc3c(=O)n(CC(=O)N4CCOCC4)cnc32)cc1
inactive: growth inhibition [1] -0.37% | growth inhibition [2] 0.95% | viability increase [3] -1.94% | viability [4] 101% | viability [5] 94.2% | inhibition [6] 1.23% | RAM network inhibition [7] 3.05%

CC(=O)c1cccc(NC(=O)C2CCCC2)c1
inactive: growth inhibition [1] -9.02% | growth inhibition [2] -23.5% | viability increase [3] -0.26% | viability [4] 102% | viability [5] 95.4% | inhibition [6] 1.08% | RAM network inhibition [7] -2.18%

CCOC(=O)c1[nH]c(C)c(C(=O)NC(C)CC)c1C (configuration not stated)
inactive: growth inhibition [1] 2.05% | growth inhibition [2] -0.41% | viability increase [3] 1.35% | viability [4] 103% | viability [5] 99.7% | inhibition [6] 1.21% | RAM network inhibition [7] 0.93%

O=C(CN1CCN(C2CCCCC2)CC1)Nc1ccccc1N1CCCCC1
inactive: growth inhibition [1] -12.3% | growth inhibition [2] -31.2% | viability increase [3] -4.35% | viability [4] 71.5% | viability [5] 77.7% | inhibition [6] 0.16% | RAM network inhibition [7] 5.95%

Cn1c(=O)n(C)c2cc(S(=O)(=O)O)ccc21
inactive: growth inhibition [1] 5.19% | growth inhibition [2] 4.85% | viability increase [3] -1.08% | viability [4] 97% | viability [5] 95% | inhibition [6] 1.38% | RAM network inhibition [7] 0.76%

O=c1nc2scc(-c3ccccc3)n2c2ccccc12
inactive: growth inhibition [1] -14.7% | growth inhibition [2] -0.83% | viability increase [3] -2.24% | viability [4] 94.1% | viability [5] 97.1% | inhibition [6] 4.32% | RAM network inhibition [7] 7.95%

O=C(Nc1nc2ccccc2n1CCOc1ccc(Cl)cc1)c1ccco1
inactive: growth inhibition [1] 0.61% | growth inhibition [2] -2.21% | viability increase [3] -3.5% | inhibition [6] 0.745% | RAM network inhibition [7] 4.7%
active: viability [4] 11.8% | viability [5] 16.8%

Cc1cc2oc(C(=O)Nc3cccnc3)c(C)c2cc1C
inactive: growth inhibition [1] 7.22% | growth inhibition [2] 6.46% | viability increase [3] -1.32% | viability [4] 90.1% | viability [5] 87% | inhibition [6] 0.52% | RAM network inhibition [7] 1.77%

COc1ccc(CCN2CC(C#N)=C3c4cc(OC)c(OC)cc4CCN3C2)cc1OC
inactive: growth inhibition [1] -2.16% | growth inhibition [2] 3.84% | viability increase [3] -4.7% | viability [4] 99.5% | viability [5] 95.4% | inhibition [6] -0.455% | RAM network inhibition [7] -0.37%
